Published values from different studies.
Protocols differ between the studies behind these lines.
Organism: Trypanosoma brucei
Effect on: parasite growth

Compound | assay | test system | setting | EC50
COc1cccc(C(=O)C[S+]([O-])c2nc(C)cc(C)c2C#N)c1 (stereo not drawn) | resazurin |  |  | 25400 nM
O=C(N/N=C/c1ccc([N+](=O)[O-])o1)c1cn(Cc2ccccc2)c2ccccc2c1=O | resazurin |  | 72 h | 570 nM
CCCCCC(=O)NC(Cc1ccc(NC(=O)OC(C)(C)C)cc1)C(=O)NC(Cc1ccc(NC(=O)OC(C)(C)C)cc1)C(=O)NC(CC(C)C)C(=O)C1(C)CO1 (stereo not drawn) | SYBR Green |  | 72 h | 465 nM
Cc1cc(C)c(C#N)c(SCC(=O)c2ccccc2O)n1 | resazurin |  |  | > 64000 nM
O=c1c(O[C@@H]2O[C@H](CO)[C@H](O)[C@H](O)[C@H]2O)c(-c2ccc(O)c(O)c2)oc2cc(O)cc(O)c12 | resazurin |  | 48 h | 50000 nM
O=C(N/N=C/c1ccc([N+](=O)[O-])o1)c1cn(Cc2ccccc2)c2ccc(Oc3ccccc3)cc2c1=O | resazurin |  | 72 h | 320 nM
Cc1cc(C)c(C#N)c(SCC(=O)c2cccc(N)c2)n1 | resazurin | RHODESIENSE |  | 41400 nM
COc1ccc2c(c1)c(=O)c(C(=O)NN)cn2Cc1ccc(C)cc1 | resazurin |  | 72 h | > 4000 nM
N=C(N)c1ccc(OCCCCCOc2ccc(C(=N)N)cc2)cc1 | SYBR Green | RHODESIENSE |  | 27 nM
Cc1cc(C)c(C#N)c(NCC(O)c2ccc(F)cc2)n1 (stereo not drawn) | resazurin | RHODESIENSE |  | 7860 nM
CCCCCC(=O)NC(Cc1ccc(N)cc1)C(=O)NC(Cc1ccc(N)cc1)C(=O)NC(CC(C)C)C(=O)C1(C)CO1 (stereo not drawn) | SYBR Green |  | 72 h | < 500 nM
Cc1ccc(Cn2cc(C(=O)N/N=C/c3ccc([N+](=O)[O-])o3)c(=O)c3cc(Cl)ccc32)cc1 | resazurin |  | 72 h | 420 nM
